Kir21 inh = inhibitors of mouse Kir2.1 inward-rectifier potassium channel; AID 1672, 2009; B-score at 10 µM; 310,000 tested, 0.85% active; HEK293-Kir2.1, FluxOR thallium flux fluorescence; stronger effect = lower value;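 active = fluorescence ratio B-score at or below minus 3 SD of library scores, with starting-brightness B-score within 2 SD, cut at about -4.2 in these data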;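 note: channel flux triggered by added potassium and thallium sulfate stimulus; B-score of peak minus minimum fluorescence over baseline after thallium stimulus; more negative B-score means stronger Kir2.1 block with less thallium influx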
KCNK3 block = human KCNK3 channel inhibitors, primary screen, CHO cells, FluxOR thallium flux, B-score; Potassium channel subfamily K member 3 (Homo sapiens), O14649; FluxOR fluorescence; stronger effect = lower value; B-score at 10 µM; 340,000 tested, 0.84% active; AID 602410, 2012;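 active = B-score under library mean minus 4 SD, starting fluorescence ratio at most library mean plus 5 SD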;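 note: more negative B-score means stronger inhibition of thallium flux through KCNK3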
KCNQ1 act = potentiators or activators of KCNQ1 channel, primary screen, cell-based, thallium flux, high-throughput; Potassium voltage-gated channel subfamily KQT member 1 (Homo sapiens), P51787; CHO-K1 KCNQ1, thallium flux FluxOR fluorescence; stronger effect = higher value; B-score at 10 µM; 310,000 tested, 0.35% active; AID 2648, 2010;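 active = fluorescence ratio B-score, a plate-corrected score, at least three library SD, with initial intensity B-score within 5 SD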
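Material: CHO-K1 cells stably expressing KCNQ1. Medium: assay buffer for compound exposure, DMSO matched across wells. Reagent: K+/Tl+ depolarizing stimulus. Compound dosing: single-concentration screen. Times: 37 °C overnight plating, 90-min dark dye load, 20-min compound pretreatment. Technique: FluxOR Tl+ flux fluorescence.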
KCNK9 inh = KCNK9 potassium channel inhibitors, primary screen, HEK293 cells, thallium flux. Potassium channel subfamily K member 9 (Homo sapiens), Q9NPC2. FluxOR thallium flux fluorescence; stronger effect = lower value. B-score at 10 µM. 310,000 tested, 1.2% active. AID 488922, 2010;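 active = ratio B-score over 3 SD below the library mean, with starting fluorescence within 5 SD of its mean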;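 note: negative B-score means less thallium flux so channel inhibition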
Target sequence (Q9NPC2 whole entry, looked up): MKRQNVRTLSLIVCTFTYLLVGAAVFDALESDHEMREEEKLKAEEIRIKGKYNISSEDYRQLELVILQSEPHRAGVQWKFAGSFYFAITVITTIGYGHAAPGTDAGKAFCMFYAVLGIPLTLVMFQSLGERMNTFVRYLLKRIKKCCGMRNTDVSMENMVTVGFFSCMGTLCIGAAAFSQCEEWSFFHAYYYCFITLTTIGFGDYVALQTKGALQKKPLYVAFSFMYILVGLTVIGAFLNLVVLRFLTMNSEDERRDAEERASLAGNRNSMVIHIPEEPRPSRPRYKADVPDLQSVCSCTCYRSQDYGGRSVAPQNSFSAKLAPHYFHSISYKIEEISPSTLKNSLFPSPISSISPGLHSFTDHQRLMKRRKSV
KCNQ1 inh = inhibitors of human KCNQ1 channel, primary screen, cell-based, thallium flux, high-throughput | Potassium voltage-gated channel subfamily KQT member 1 (Homo sapiens), P51787 | CHO-K1 KCNQ1, FluxOR thallium flux fluorescence; stronger effect = higher value | B-score at 10 µM | 310,000 tested, 1.3% active | AID 2642, 2010;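 active = compounds whose thallium flux B-score, printed positive for inhibition, exceeds three library SD while starting fluorescence stays within three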;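 note: channel opened by potassium depolarization with thallium stimulus after 20 min compound exposure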
hERG protect = hERG rescue from dofetilide block, primary screen, cell-based, CHO-hERG, FluxOR thallium flux, dofetilide IC70. AID 1511, 2009. activation (rescue from dofetilide block), less the hit threshold, % at 10 µM. 310,000 tested, 0.51% active. dofetilide IC70 present;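 active = activation above the mean of controls blocked by dofetilide plus 5 SD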;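 note: thallium influx through hERG after potassium depolarization seen as dye fluorescence rise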
KCNK3 confirm = retest of human KCNK3 channel inhibitors, confirmation, CHO cells, FluxOR thallium flux, triplicate | 2,400 tested, 99% active | AID 651638, 2012 | ratio percent of control, % at 10 µM | shares compounds with KCNK3 block | FluxOR fluorescence; 0% buffer, 100% carvedilol maximal block;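 active = ratio percent of control, averaged over triplicates, above buffer control mean plus 5 SD, cut at about 64% in these data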;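 note: ratio is the fluorescence rise from min to max over baseline after thallium stimulus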
KCNK3 noninduced = thallium flux inhibition in non-induced cells, primary screen, counter-screen for KCNK3 inhibitor project, cell-based, non-induced KCNK3 line, FluxOR thallium, triplicate; shares compounds with KCNK3 block; AID 651747, 2012; non-induced KCNK3 parental cells; stronger effect = lower value; thallium flux ratio (lower = more inhibition) at 10 µM; 2,400 tested, 40% active;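 active = thallium flux ratio, averaged over three wells, more than 5 SD below the buffer control mean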;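 note: host cells are CHO cells without KCNK3 induction; ratio is peak minus trough fluorescence over baseline then normalized to buffer controls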
* = called active by the depositor; i = inactive; · = no result shown. Sampled rows, rich in hits. Any-hit rate of the full collection: about 3.8%.

SMILES | Kir21 inh | KCNK3 block | KCNQ1 act | KCNK9 inh | KCNQ1 inh | hERG protect | KCNK3 confirm | KCNK3 noninduced
O=C(Cn1cc(C(F)(F)F)ccc1=O)NCC1CCCO1 (stereo not given) | · | i | · | · | · | · | · | ·
N#C/C(=N\Nc1cccc(C(F)(F)F)c1)C(=O)c1csc(-c2cccnc2)n1 | -0.08 | -9.4* | i | i | 7* | -32 | 101* | 0.13*
O=[N+]([O-])c1ccccc1/C=C\C=N\N1CCN(c2ccccc2)CC1 | 0.99 | i | i | i | i | -16 | · | ·
O=C(Nc1nnc(SCc2ccccn2)s1)C1CC(=O)N(c2ccc(F)cc2)C1 (stereo not given) | -0.96 | i | i | i | i | -10 | · | ·
O=C(NC(=S)Nc1ccccc1)c1ccc(-c2ccccc2)cc1 | -0.52 | i | i | i | i | -6 | · | ·
Cc1cccc(C#Cc2ccccc2)n1 | · | i | · | · | · | · | · | ·
COc1ccc(C)cc1NC(=O)NC(C)c1ccc2c(c1)OCO2 (stereo not given) | 0.09 | i | i | i | i | -11 | · | ·
COc1ccc(N2CCN(C(=O)Cc3cccs3)CC2)cc1 | -0.15 | -9.5* | i | i | i | 3 | 75* | i
CC(=O)Nc1ccc(N2C(C(C)=O)=NN(c3ccccc3)C2c2cccs2)cc1 (stereo not given) | 0.76 | i | i | i | i | -10 | · | ·
CCN(Cc1ccc(OC)c(F)c1)C(=O)CCl | 0.17 | i | i | i | i | -14 | · | ·
COc1ccc(S(=O)(=O)NNC(=O)Cc2csc(C)n2)cc1[N+](=O)[O-] | -0.93 | i | i | i | i | -9 | · | ·
O=C1C=C(NNC(=O)c2ccncc2)CC(c2ccccc2)C1 (stereo not given) | -0.85 | i | i | i | i | -7 | · | ·
COCCCN(C(=S)Nc1cc(Cl)cc(Cl)c1)C(C)c1ccccn1 (stereo not given) | 1.3 | -11* | i | i | 8* | -8 | 123* | 0.16*
Cc1cc(NCc2ccccc2)nc(-c2ccccc2O)n1 | 0.77 | -11* | i | i | i | -8 | 133* | 0.13*
CC1CC2=C(NC(=S)NC2c2cccc(F)c2)/C(=C/c2cccc(F)c2)C1 (stereo not given) | 0.08 | i | i | i | i | -16 | · | ·
Cc1cccc2c1-c1sc(C(=O)N3CCCCC3)cc1CO2 | 1.6 | -12* | i | i | i | -6 | 90* | i
O=C(NC1CCN(Cc2ccccc2)CC1)c1ccccc1OCc1ccccc1Cl | -6.7* | -11* | i | -7.8* | i | -17 | 99* | i
C=CCOn1c(=O)c(-c2ccc(OCC)cc2)[n+]([O-])c2ccccc21 | 0.57 | i | i | i | i | -7 | · | ·
COc1ccc2c(/C=C/c3cc[n+](C)cc3)c[nH]c2c1 | 0.02 | i | i | i | i | -14 | · | ·
Cc1cc(C)c2nc3sc(C(=O)N4CCOCC4)c(N)c3cc2c1 | -1.4 | -11* | i | i | i | -22 | 115* | 0.13*
O=C(Nc1nncs1)c1ccc2c(c1)OCO2 | -0.57 | i | i | i | i | -8 | · | ·
Cc1ccc(/C=C2/C(=O)ON=C2c2ccccc2)o1 | -5.9* | -10* | i | i | i | -11 | 122* | i
N#Cc1c(N)n(CCc2ccc(F)cc2)c2nc3ccccc3nc12 | -0.46 | i | i | i | i | -9 | · | ·
COC(=O)C1=C(C)OC(N)=C(C#N)C1c1ccccc1 (stereo not given) | -1.6 | i | i | i | i | -1 | · | ·
Cc1ccc(C)c(Nc2cc(C(=O)NCc3cccnc3)c3ccccc3n2)c1 | -0.85 | -8.9* | i | -7.9* | i | -16 | 87* | i
SMILES | Kir21 inh | KCNK3 block | KCNQ1 act | KCNK9 inh | KCNQ1 inh | hERG protect | KCNK3 confirm | KCNK3 noninduced
COc1cccc(C(=O)NCC(=O)NCc2cc(=O)n(C)c(=O)n2C)c1OC | 0.62 | i | i | i | i | -6 | · | ·
COc1cc(/C=C(/C#N)C(=O)NC(C)c2ccccc2)cc(OC)c1O (stereo not given) | -1.2 | i | i | i | i | -8 | · | ·
c1ccc(CN2CCN(c3nc(NCc4ccco4)c4ccccc4n3)CC2)cc1 | -3.5 | -11* | i | i | i | -38 | 141* | 0.1*
O=C(NCC(=O)N1CCN(C(=O)c2ccccc2)CC1)c1ccc(Cl)cc1Cl | · | i | · | · | · | · | · | ·
Cc1ccc(-c2onc(C)c2C)cc1S(=O)(=O)N1CCOc2ccccc21 | 1.9 | -9.8* | i | i | i | -11 | 126* | 0.15*
CCc1c(-c2ccccc2)nc2nc(C)c(C)nn12 | 0.01 | -8.9* | i | i | i | -8 | 104* | 0.14*
Cc1ccc2c(c1)N(C(=O)CCC(=O)N1CCN(c3ccccc3)CC1)CCO2 | 0.02 | i | i | i | i | -11 | · | ·
COc1cc2c(cc1OC)C(c1cccs1)N(C(=S)NC(C)C)CC2 (stereo not given) | -1.4 | -11* | i | i | i | -16 | 94* | i
COC(=O)C(Cc1csc2ccc(Cl)cc12)NC(=O)c1ccc(Cl)cc1 (stereo not given) | -0.6 | -10* | i | i | i | 4 | 140* | 0.14*
CN(c1ccccc1)S(=O)(=O)c1cccc(NC(=O)c2cc(=O)c3ccccc3o2)c1 | -0.23 | -10* | i | i | i | -8 | 137* | i
CN1CCc2c(sc(NC(=O)C3CCCN3S(=O)(=O)c3ccc(Cl)s3)c2C(N)=O)C1 (stereo not given) | 0.9 | i | i | i | i | -13 | · | ·
COc1cc(CC(=O)N(C)CC(=O)Nc2ccc(Cl)c(C(F)(F)F)c2)cc(OC)c1OC | 0.56 | -9.2* | i | i | i | -8 | 113* | i
CC(C)(C)c1ccc(OCCn2nc(C(=O)O)c3ccccc3c2=O)cc1 | -0.03 | -9.1* | i | i | i | -8 | 112* | i

Bioassay records from PubChem.
